Results pooled from the literature.
Compare with care: the assays were run in different laboratories.
Target: Serine/threonine-protein kinase 26 (STK26, Homo sapiens, UniProt Q9P289)

For `Cc1cnc(Nc2ccc(C(=O)N3CCC(N4CCCC4)CC3)cc2)nc1-c1cc2ccccc2s1`, the remaining binding was 77% (binding, competition with immobilised ligand; 1 µM).
`NS(=O)(=O)c1cc(NC(=O)C2(c3ccccc3Cl)CC2)ccc1Oc1cccc(Cl)c1` has a remaining binding of 100% (cell-free assay, competition with immobilised ligand; 1 µM).
`FC(F)(F)Oc1cccc(-c2cnc3ccc(-c4ccncc4)nn23)c1` gave a remaining binding of 59% (cell-free assay, competition with immobilised ligand; 5 µM).
`CN([C@@H]1CCc2c(CC(=O)O)c3ccccc3n2C1)S(=O)(=O)c1ccc(F)cc1` gave a remaining binding of 79% (cell-free assay, competition with immobilised ligand; 1 µM).
For `COc1cnc(Nc2cccc(S(N)(=O)=O)c2)nc1N1CCN(c2ccccc2)C(=O)C1`, the remaining binding was 83% (binding, competition with immobilised ligand; 1 µM).
`CN1CCN(c2ccc(Nc3nccc(-c4cccc([N+](=O)[O-])c4)n3)cc2C(F)(F)F)CC1` gave a remaining binding of 33% (binding; 10 µM).
For `O=C(Nc1c[nH]nc1C(=O)NC1CCNCC1)c1cc(F)cc(F)c1`, the remaining binding was 68% (binding, competition with immobilised ligand; 1 µM).
The remaining binding of `O=C(NCCCN1CCOCC1)c1ccc(Nc2nccc(-c3cc4ccccc4s3)n2)cc1` is reported as 87% (binding, competition with immobilised ligand; 1 µM).
With `Nc1ncc2c(n1)-c1c([nH]c3ccc(C#CC4CC4)cc13)CCCC2` the remaining binding was 99% (binding, competition with immobilised ligand; 1 µM).
`C=CC(=O)N1CCC(C(=O)NCC(=O)N2CCN(c3nc(-c4cnc(N)nc4C(F)F)nc(N4CCOCC4)n3)CC2)CC1` gave a remaining binding of 100% (binding, competition with immobilised ligand; 1 µM).
`Cc1nc(C2CCN(C(=O)c3ccc(OC(F)(F)F)cc3N)CC2)c2ncc(N3CCN(C)CC3)cc2n1` has a remaining binding of 100% (cell-free assay, competition with immobilised ligand; 1 µM).
With `O=C(c1ccc(Nc2ncc(Cl)c(-c3cc4ccccc4s3)n2)cc1)N1CCC(N2CCCC2)CC1` the remaining binding was 66% (binding, competition with immobilised ligand; 1 µM).
`COc1ncc2cc3ccccc3nc2c1C#N` has a remaining binding of 100% (cell-free assay, competition with immobilised ligand; 5 µM).
`O=C(Nc1cccnn1)N1CCC(=Cc2cccc(Oc3ccc(C(F)(F)F)cn3)c2)CC1` has a remaining binding of 100% (cell-free assay, competition with immobilised ligand; 1 µM).
